Assay results: ChEMBL document CHEMBL4613213, “Anibamine and Its Analogues: Potent Antiplasmodial Agents from Aniba citrifolia” (J Nat Prod, 2020)
Activity calls are given as the source filed them. The rule behind the calls is not given here.

How the values were obtained:
Plasmodium falciparum [1] = assay: Antiplasmodial activity against Plasmodium falciparum Dd2 assessed as reduction in parasite growth after 72 hrs by SYBR Green 1 staining based assay; format: functional, organism-based
Summary of the method: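 Dd2 cultures started at ring stage, 1% hematocrit and 1% parasitemia. Grown 72 h at 37 °C in 5% CO2/5% O2/90% N2 across increasing drug concentrations. Viability read by SYBR Green I DNA quantitation in lysis buffer. IC50 from nonlinear regression; mean of three independent determinations, each in triplicate, ± SEM.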

A2780 = assay: Cytotoxicity against human A2780 cells assessed as reduction in cell viability after 2 days by AlamarBlue assay; format: ADME, cell-based; details: A2780, 48 h
[2] = Hemolytic activity in human RBC; format: cell-based, Erythrocyte; details: human red blood cells (erythrocytes)
Plasmodium falciparum [3] = assay: Antiplasmodial activity against Plasmodium falciparum Dd2 schizonts form infected in erythrocytes assessed as morphological defects at 0.5 uM after 48 hrs by Giemsa staining based light microscopic method; format: functional, organism-based
Summary of the method: (§1)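 Compound added at schizont stage (40–42 post-invasion). Morphology assessed on Giemsa-stained thin blood smears at 6, 24 and 48 h of treatment and compared with untreated controls. Two or more independent experiments.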

Plasmodium falciparum [4] = assay: Antiplasmodial activity against Plasmodium falciparum Dd2 schizonts form infected in erythrocytes assessed as reduction in ring stage formation at 0.5 uM after 6 hrs by Giemsa staining based light microscopic method; format: functional, organism-based; summary of the method: as §1
Plasmodium falciparum [5] = assay: Antiplasmodial activity against Plasmodium falciparum Dd2 schizonts form infected in erythrocytes assessed as reduction in parasite growth at 0.5 uM after 6 hrs by Giemsa staining based light microscopic method; format: functional, organism-based; summary of the method: as §1
Plasmodium falciparum [6] = assay: Antiplasmodial activity against Plasmodium falciparum Dd2 schizonts form infected in erythrocytes assessed as reduction in reinvasion at 0.5 uM after 6 hrs by Giemsa staining based light microscopic method; format: functional, organism-based; summary of the method: as §1
Plasmodium falciparum [7] = assay: Antiplasmodial activity against Plasmodium falciparum Dd2 schizonts form infected in erythrocytes assessed as reduction in trophozoites formation at 0.5 uM after 48 hrs by Giemsa staining based light microscopic method; format: functional, organism-based; summary of the method: as §1
Plasmodium falciparum [8] = assay: Antiplasmodial activity against Plasmodium falciparum Dd2 schizonts form infected in erythrocytes assessed as reduction in parasite growth at 1.25 uM after 6 hrs by Giemsa staining based light microscopic method; format: functional, organism-based
Summary of the method: (§2)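 Dd2 intraerythrocytic cultures were treated either at ring stage (2–4 h post-invasion) or at schizont stage (40–42 post-invasion). Development and morphology were followed by light microscopy of Giemsa-stained thin blood smears at 6, 24, 48 and 72 h of treatment and compared with untreated controls. Data come from two or more independent experiments.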

Plasmodium falciparum [9] = assay: Antiplasmodial activity against Plasmodium falciparum Dd2 schizonts form infected in erythrocytes assessed as reduction in ring stage formation at 1.25 uM after 6 hrs by Giemsa staining based light microscopic method; format: functional, organism-based; summary of the method: as §2
Plasmodium falciparum [10] = assay: Antiplasmodial activity against Plasmodium falciparum Dd2 schizonts form infected in erythrocytes assessed as reduction in reinvasion at 1.25 uM after 6 hrs by Giemsa staining based light microscopic method; format: functional, organism-based; summary of the method: as §2
Plasmodium falciparum [11] = assay: Antiplasmodial activity against Plasmodium falciparum Dd2 ring stage form infected in erythrocytes assessed as reduction in parasite growth at 0.5 uM after 6 to 72 hrs by Giemsa staining based light microscopic method; format: functional, organism-based
Summary of the method: (§3)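 Compound added at ring stage (2–4 h post-invasion). Development followed on Giemsa-stained thin blood smears after 6, 24, 48 and 72 h of treatment and compared with untreated controls. Two or more independent experiments.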

Plasmodium falciparum [12] = assay: Antiplasmodial activity against Plasmodium falciparum Dd2 ring stage form infected in erythrocytes assessed as reduction in reinvasion at 0.5 uM after 48 to 72 hrs by Giemsa staining based light microscopic method; format: functional, organism-based; summary of the method: as §3
[13] = Plasmodium falciparum, Dd2, 72 h, read-out: IC50

| SMILES | IC50 (Plasmodium falciparum [1]; [13]) [µM] | Activity (Plasmodium falciparum [4]) | Activity (Plasmodium falciparum [5]) | Activity (Plasmodium falciparum [6]) | also measured |
| --- | --- | --- | --- | --- | --- |
| CCCCCCCC/C=C/c1c(C)cc(CCCOC)nc1C | 6.7 |  |  |  |  |
| CCCCCCCC/C=C\c1c(C)nc(C)c(/C=C/CCCCCCCC)c1C | 20 |  |  |  |  |
| CCCCCCCC/C=C\c1c(CCCOC)nc(C)c(/C=C/CCCCCCCC)c1C | > 20 |  |  |  |  |
| C.C=CC[C@]1(C(=O)OC)CC(=O)C[C@H](c2ccc3c(c2)OCO3)[C@H]1C | > 100 |  |  |  | IC50 (A2780): > 10 µM |
| CCCCCCCCCCc1c(C)c(CCCCCCCCCC)c2[n+](c1C)CCCC2 | 0.058 | inactive | inactive | inactive | HC50 [2]: > 58 µM; Activity (Plasmodium falciparum [3]): Active; Activity (Plasmodium falciparum [7]): Active |
| CCCCCCCC/C=C\c1c(C)c(/C=C\CCCCCCCC)c2[n+](c1C)CCC2 |  | inactive | inactive | inactive | Activity (Plasmodium falciparum [8]): inactive; Activity (Plasmodium falciparum [3]): Active; Activity (Plasmodium falciparum [9]): inactive; Activity (Plasmodium falciparum [10]): inactive; Activity (Plasmodium falciparum [7]): Active |
| C=CCOc1cc2c(cc1OC)[C@H](C)[C@@H](c1ccc3c(c1)OCO3)O2 | 30 |  |  |  | IC50 (A2780): 10 to 50 µM |
| CCCCCCCCCCc1c(C)cc(C)[n+]2c1CCC2 | 0.06 | inactive | inactive | inactive | Activity (Plasmodium falciparum [11]): inactive; Activity (Plasmodium falciparum [12]): inactive |
| CCCCCCCC/C=C/c1c(C)cc(C)nc1CCCOC | > 20 |  |  |  |  |
| CCCCCCCC/C=C/c1c(C)c(/C=C/CCCCCCCC)c2[n+](c1C)CCCCC2 | 0.06 | inactive | inactive | inactive | HC50 [2]: > 58 µM; Activity (Plasmodium falciparum [3]): Active; Activity (Plasmodium falciparum [7]): Active |
| CCCCCCCC/C=C/c1c(C)cc(C)nc1C | > 20 |  |  |  |  |
| C=CC[C@@]12C=C(OC)C(=O)[C@@H]([C@H](c3ccc4c(c3)OCO4)[C@H]1C)[C@H]2O |  |  |  |  | IC50 (Plasmodium falciparum [1]): Not Active; IC50 (A2780): 10 to 50 µM |
| CCCCCCCC/C=C/c1c(C)cc2[n+](c1C)CCC2 | 0.171 | inactive | inactive | inactive | Activity (Plasmodium falciparum [11]): inactive; Activity (Plasmodium falciparum [12]): inactive |
| CCCCCCCC/C=C/c1c(C)nc(C)c(/C=C/CCCCCCCC)c1C | > 20 |  |  |  |  |
| C=CC[C@@]1(OC)C=C2C(=CC1=O)O[C@H](c1ccc3c(c1)OCO3)[C@H]2C |  |  |  |  | IC50 (Plasmodium falciparum [1]): Not Active; IC50 (A2780): 10 to 50 µM |
| CCCCCCCC/C=C\c1c(C)nc(CCCOC)c(/C=C\CCCCCCCC)c1C | 19.3 |  |  |  |  |
| CCCCCCCC/C=C\c1c(C)c(/C=C\CCCCCCCC)c2[n+](c1C)CCCCC2 | 0.067 | inactive | inactive | inactive | HC50 [2]: > 58 µM; Activity (Plasmodium falciparum [3]): Active; Activity (Plasmodium falciparum [7]): Active |
| CCCCCCCCCCc1c(C)nc(CCCOC)c(CCCCCCCCCC)c1C | > 20 |  |  |  |  |
| C=CC[C@@]12C=C(OC)C(=O)[C@@H]([C@@H](c3ccc4c(c3)OCO4)[C@@H]1C)[C@@H]2O | > 100 |  |  |  | IC50 (A2780): 10 to 50 µM |
| CCCCCCCC/C=C\c1c(C)cc(C)nc1C | > 20 |  |  |  |  |
